Consider 41 compounds from PubChem BioAssay AID720574 (Broad Institute, 2013).

Where “and” joins values, the source holds several entries; their conditions need not be identical. Equal entries are not always repeated. Hit rate of the full screen: of about 96,000 compounds, about 140 (0.15%) were called active. What follows is part of a selection rich in actives, with near analogues and random picks from the rest. A number with no mark means an inactive call.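 Rule for the calls: active = mean replicate inhibition above about 25%, with at least 55% of replicates also reaching it (limit read from the data, passing the limit was not always enough); inconclusive = only one of those two conditions met; inactive = neither condition met.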

For the test, the target named is Lysine-specific demethylase 4C (Homo sapiens) (UniProt Q9H3R0). The test can be described thus: inhibitors of GASC-1 (KDM4C) histone demethylase, primary screen, biochemical, single concentration HTS (AID 720574). As to conditions: GST-KDM4C 2-372, H3K9me3 peptide, LANCE TR-FRET; at 12.5 µM; stronger effect = higher value. Put shortly: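 reagent = H3K9me3 peptide substrate, Fe(II), 2-oxoglutarate | system = GST-tagged GASC-1 (JMJD2C) catalytic fragment, aa 2-372 | amount = enzyme final amount 10 nM | read-out = Fall in 671/618 emission ratio as inhibition | medium = HEPES buffer, pH 7.5, plus ascorbate | schedule = 30 min reaction, 60 min detection, RT | measured by = LANCE TR-FRET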
Sequence of Lysine-specific demethylase 4C (Homo sapiens) (Q9H3R0 2-372 limits assumed): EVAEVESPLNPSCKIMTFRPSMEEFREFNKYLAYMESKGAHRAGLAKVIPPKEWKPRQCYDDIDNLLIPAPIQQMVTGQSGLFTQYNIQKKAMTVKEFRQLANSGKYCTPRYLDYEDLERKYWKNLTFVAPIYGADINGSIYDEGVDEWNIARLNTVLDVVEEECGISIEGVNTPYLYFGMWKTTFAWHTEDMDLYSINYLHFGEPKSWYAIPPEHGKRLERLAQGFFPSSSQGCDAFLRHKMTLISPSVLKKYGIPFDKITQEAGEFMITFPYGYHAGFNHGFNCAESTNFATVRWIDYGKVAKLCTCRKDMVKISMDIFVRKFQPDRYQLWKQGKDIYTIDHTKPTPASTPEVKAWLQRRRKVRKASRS
A general note: In TR-FRET formats the signal depends on donor and acceptor labels being close together.
Usually inhibition stands for the drop in the measured response relative to a control, in per cent. On to `CS(=O)(=O)N1CC2(C1)[C@H](c1ccccc1)[C@@H](CO)N2C(=O)c1ccccc1`, for which the inhibition was -0.995%.

As for `CO[C@H]1CN(C)C(=O)c2ccc(NC(=O)C3CCC3)cc2OC[C@H](C)NC[C@@H]1C`, the inhibition was -0.842%.

As for `Cc1ccccc1S(=O)(=O)N1[C@@H]2CNC[C@H]1C2c1ccc(-c2cccnc2)cc1` (stereo partly specified), the inhibition is -0.633% and -0.155%.

Take `O=C(C[C@@H]1C=C[C@H](NC(=O)CN2CCOCC2)[C@@H](CO)O1)NC1CCC1`: the inhibition was -2.2%.

Turning to `Cc1ccc(S(=O)(=O)N(C)C[C@@H]2OCCCC[C@@H](C)Oc3ccc(NC(=O)Nc4ccc(C(F)(F)F)cc4)cc3C(=O)N([C@@H](C)CO)C[C@@H]2C)cc1`, the inhibition was 1.16%.

For `O=C(C[C@H]1CC[C@@H]2[C@H](COC[C@H](O)CN2Cc2ccccc2F)O1)NC1CCC1`, the inhibition is 1.48%.

On to `CO[C@H]1CN(C)C(=O)c2ccc(NC(=O)NC(C)C)cc2OC[C@@H](C)N(C(=O)CN(C)C)C[C@H]1C`, for which the inhibition was 0.223%.

As for `C[C@H]1CCCCO[C@@H](CN(C)C(=O)Nc2cccc3ccccc23)[C@@H](C)CN([C@@H](C)CO)C(=O)c2cc(NS(=O)(=O)c3cn(C)cn3)ccc2O1`, the inhibition was -7.92%.

As to `COc1ccccc1C(=O)Nc1ccc2c(c1)OC[C@@H](C)NC[C@H](C)[C@@H](OC)CN(C)C2=O`, the inhibition was -1.47%.

For `O=C(Nc1ccccc1F)N1CC(=O)N2[C@H](C1)[C@H](c1ccc(C#Cc3ccc(F)cc3)cc1)[C@@H]2CO`, the inhibition was 1.34%.

As for `O=C(CC1CC1)N1[C@@H]2CN(S(=O)(=O)c3ccccc3F)c3ccccc3[C@@H]2[C@@H]1CO`, the inhibition was 2%.

On to `CC(C)(C)[S@](=O)N1Cc2cc(C(=O)N[C@@H]3CCN(Cc4ccccc4)C3)nc(-c3cccc(-c4ccncc4)c3)c2[C@@H]1CCO`, for which the inhibition is -0.764%.

`CN1C(=O)c2cc(NC(=O)C3CCC3)ccc2OC[C@@H]2O[C@@H](CC(=O)NCCc3ccncc3)CC[C@H]21`: the inhibition is 1.45%.

Take `COc1ccccc1C#Cc1cnc2c(c1)C(=O)N([C@H](C)CO)C[C@H](C)[C@H](CN(C)S(=O)(=O)c1cn(C)cn1)O2`: the inhibition was -1.15%.

For `CO[C@H]1CN(C)C(=O)c2ccc(NC(C)=O)cc2OC[C@H](C)N(C(=O)Cc2ccccn2)C[C@@H]1C`, the inhibition was 0.463%.

Turning to `Cc1cccc(S(=O)(=O)N2C[C@@H]3[C@H](c4ccccc42)[C@H](CO)N3CC2CCOCC2)c1`, the inhibition is -0.667%.

As for `CN1c2ccc(-c3cccc(F)c3)cc2[C@H]2[C@H](CCN2C(=O)C2CCCC2)[C@@H]1CO`, the inhibition was 5.91%.

In the case of `CN(C)C(=O)C[C@@H]1CC[C@H](NC(=O)NC2CCCCC2)[C@@H](CO)O1`, the inhibition is -0.283%.

Take `COc1ccc2c3c(n(C)c2c1)[C@@H](CO)N(C(=O)CN1CCOCC1)CC31CN(C(=O)CC2CC2)C1`: the inhibition is -1.48%.

On to `CCCNC(=O)C[C@@H]1CC[C@H]2[C@H](COc3ccc(NC(=O)CCC)cc3C(=O)N2C)O1`, for which the inhibition was 1.75%.

Consider `CO[C@H]1CC[C@@H]2CCOc3c(C#N)cccc3C(=O)N(C)C[C@@H](OC)[C@H](C)C(=O)N(C)C[C@H]1O2`, for which the inhibition is 0.229%.

As to `CCC(=O)N1CC(=O)N2[C@H](CO)[C@@H](c3ccc(-c4ccc(C(=O)N(C)C)cc4)cc3)[C@@H]2C1`, the inhibition is -0.23%.

On to `COc1ccc(S(=O)(=O)N(C)C[C@H]2Oc3c(NC(=O)CCCCCC(=O)Nc4ccccc4N)cccc3C(=O)N([C@H](C)CO)C[C@H]2C)cc1`, for which the inhibition is 0.35%.

On to `O=C(c1ccc2c(c1)OCO2)N1CC(=O)N2[C@H](C1)[C@@H](c1ccc(C#Cc3ccccc3)cc1)[C@@H]2CO`, for which the inhibition was -2.3%.

For `CCCC#Cc1ccc([C@H]2[C@H](CO)N3C(=O)CN(C(=O)c4ccc(F)cc4)C[C@@H]23)cc1`, the inhibition was 0.883%.

As to `CCCNC(=O)N1CC2(C1)[C@H](c1ccccc1)[C@@H](CO)N2C(=O)C1CC1`, the inhibition was 1.13%.

In the case of `C[C@@H]1CN([C@@H](C)CO)S(=O)(=O)c2ccc(C#Cc3ccc(F)cc3)cc2O[C@H]1CN(C)C(=O)NC1CCCC1`, the inhibition is 55.9% (active).

Consider `COc1ccc(S(=O)(=O)N[C@H]2CC[C@H](CCn3cc(C(C)C)nn3)O[C@@H]2CO)cc1`, for which the inhibition is 0.0615%.

Take `COc1ccc(S(=O)(=O)Nc2ccc3c(c2)C(=O)N([C@@H](C)CO)C[C@H](C)[C@@H](CN(C)C(=O)NC(C)C)OCCCC[C@H](C)O3)cc1`: the inhibition was 0.601%.

For the compound `Cc1noc(C)c1NC(=O)N(C)C[C@@H]1OCCCC[C@H](C)Oc2ccc(NC(=O)c3ccccc3)cc2C(=O)N([C@@H](C)CO)C[C@@H]1C`, the inhibition was 1.18%.

As for `CCCC(=O)Nc1ccc2c(c1)C(=O)N(C)C[C@H](OC)[C@H](C)CN(C(=O)c1ccccn1)[C@H](C)CO2`, the inhibition is 0.027%.

On to `O=C(NCC[C@H]1CC[C@H](NS(=O)(=O)c2ccccc2)[C@H](CO)O1)c1cc(Cl)cc(Cl)c1`, for which the inhibition is -1.8%.

On to `COc1ccc2c3c(n(C)c2c1)[C@H](CO)NCC31CCN(C(=O)Nc2ccccc2F)CC1`, for which the inhibition was 0.753%.

Take `NCC[C@H]1CC[C@H](NC(=O)C2CC2)[C@@H](CO)O1`: the inhibition is 0.258%.

With `CN(C)CC(=O)Nc1ccc2c(c1)[C@H]1C[C@@H](CC(=O)NCc3ccc(Cl)cc3)O[C@@H](CO)[C@H]1O2`, the inhibition was -0.979%.

With `COc1ccccc1-c1cn(CC[C@@H]2CC[C@H](NC(=O)c3ccccc3F)[C@H](CO)O2)nn1`, the inhibition was -1.5%.

For the compound `COc1ccc(-c2cnc3c(c2)C(=O)N([C@H](C)CO)C[C@@H](C)[C@H](CN(C)C(=O)Cc2ccncc2)O3)cc1`, the inhibition is -0.262%.

With `CCS(=O)(=O)Nc1ccc2c(c1)C(=O)N(C)[C@H]1CC[C@@H](CC(=O)N3CCCCC3)O[C@H]1CO2`, the inhibition is -0.234%.

In the case of `CS(=O)(=O)N1CC2(C1)[C@H](c1ccccc1)[C@H](CO)N2Cc1ccc(F)cc1`, the inhibition was 0.43%.

Regarding `CN1[C@@H]2CN(C(=O)C3CCCCC3)c3ccccc3[C@@H]2[C@@H]1CO`, the inhibition is 4.33%.

Consider `COCC(=O)Nc1ccc2c(c1)[C@@H]1C[C@H](CC(=O)NCc3ccc(-c4ccccc4)cc3)O[C@H](CO)[C@@H]1O2`, for which the inhibition is -3.13%.
